KCNQ1 act = potentiators or activators of KCNQ1 channel, primary screen, cell-based, thallium flux, high-throughput; Potassium voltage-gated channel subfamily KQT member 1 (Homo sapiens), P51787; CHO-K1 KCNQ1, thallium flux FluxOR fluorescence; hits give high values; B-score at 10 µM; actives 0.35% (n = 310,000);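 active = fluorescence ratio B-score, a plate-corrected score, at least three library SD, with initial intensity B-score within 5 SD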
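Medium – assay buffer, equal DMSO in all wells · Material – CHO-K1 cell line with stable KCNQ1 potassium channel expression · Signal – kinetic FluxOR thallium fluorescence, 10-s 1-Hz baseline, 110-s post-stimulus read · Compound – single concentration per compound, DMSO matched to controls · Schedule – 37 °C overnight plating, 90-min dark dye load, 20-min compound pretreatment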
hERG rescue = hERG rescue from dofetilide block, primary screen, cell-based, CHO-hERG, FluxOR thallium flux, dofetilide IC70; Voltage-gated inwardly rectifying potassium channel KCNH2 (Homo sapiens), Q12809; activation (rescue from dofetilide block), less the hit threshold, % at 10 µM; dofetilide IC70 present; actives 0.51% (n = 310,000);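 active = activation above the mean of controls blocked by dofetilide plus 5 SD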;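 note: thallium influx through hERG after potassium depolarization seen as dye fluorescence rise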
KCNK3 block = human KCNK3 channel inhibitors, primary screen, CHO cells, FluxOR thallium flux, B-score | Potassium channel subfamily K member 3 (Homo sapiens), O14649 | FluxOR fluorescence; hits give low values | B-score at 10 µM | actives 0.84% (n = 340,000) | AID 602410, 2012;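 active = B-score under library mean minus 4 SD, starting fluorescence ratio at most library mean plus 5 SD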;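 note: more negative B-score means stronger inhibition of thallium flux through KCNK3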
KCC2 mod = KCC2 cotransporter modulators, thallium flux, primary screen, cell-based, HEK293 KCC2, FluoZin-2 fluorescence, MLSMR. KCC2 cells, thallium flux FluoZin-2 fluorescence. Solute carrier family 12 member 5 (Homo sapiens), Q9H2X9. actives 2.2% (n = 190,000). B-score of Tl+ flux slope (higher = more flux/activation; lower = inhibition) at 10 µM. AID 1456, 2008;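 active = thallium flux slope and its plate-corrected score both differing from the plate sample mean at a set confidence after two filtering rounds, in either direction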;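 note: slope of fluorescence scaled to starting intensity during 10 to 20 s after thallium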
KCNK9 inh = KCNK9 potassium channel inhibitors, primary screen, HEK293 cells, thallium flux | FluxOR thallium flux fluorescence; hits give low values | actives 1.2% (n = 310,000) | Potassium channel subfamily K member 9 (Homo sapiens), Q9NPC2 | B-score at 10 µM;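 active = ratio B-score over 3 SD below the library mean, with starting fluorescence within 5 SD of its mean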;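 note: negative B-score means less thallium flux so channel inhibition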
KCNQ1 block = inhibitors of human KCNQ1 channel, primary screen, cell-based, thallium flux, high-throughput; Potassium voltage-gated channel subfamily KQT member 1 (Homo sapiens), P51787; CHO-K1 KCNQ1, FluxOR thallium flux fluorescence; hits give high values; B-score at 10 µM; actives 1.3% (n = 310,000); AID 2642, 2010;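 active = compounds whose thallium flux B-score, printed positive for inhibition, exceeds three library SD while starting fluorescence stays within three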;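 note: channel opened by potassium depolarization with thallium stimulus after 20 min compound exposure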
An asterisk follows results filed as active; i = inactive; nt = not tested or not shown. In the library only some 4.1% were active in any assay of this set; here they are far more common.

SMILES	KCNQ1 act	hERG rescue	KCNK3 block	KCC2 mod	KCNK9 inh	KCNQ1 block
O=C(NN=C1CCCC1)c1cc(Cl)cc(Cl)c1O	i	-2	i	nt	i	i
O=C(Nc1ccc([N+](=O)[O-])cc1)Nc1ccc(Cl)cc1F	i	-16	i	-0.96	i	14*
S=c1nn[nH]n1C12CC3CC(CC(C3)C1)C2	9*	14*	i	nt	i	i
O=C(NC1CCCCCC1)c1ccc([N+](=O)[O-])s1	nt	nt	i	nt	nt	nt
O=C1c2cccc3cccc(c23)N1Cc1ccc(F)cc1	i	-15	i	-0.5	i	i
C=CCSC1=N/C(=C\c2ccc3c(c2)OCO3)C(=O)S1	i	-9	i	nt	i	i
CCOc1ccc(C(=O)NNC(=O)CCNC(=O)c2ccc(Br)cc2)cc1OC	nt	nt	i	nt	nt	nt
CCOc1ccccc1CNCc1ccc(F)cc1	i	-6	i	0.22	i	i
CCCCN1C(=O)/C(=C/C=C2\SCCN2C)SC1=S	i	-16	i	0.33	i	i
O=C(/C(N=Nc1cccc([N+](=O)[O-])c1)=C(/O)c1ccc(Br)cc1)C(F)(F)F	i	-16	nt	-2.6	-9.2*	9*
O=C(COc1ccc2ccccc2c1Br)Nc1cccnc1	i	23*	i	nt	i	i
O=C(O)c1ccccc1C(=O)Nc1ccc(S(=O)(=O)Nc2ccc(F)cc2)cc1	i	-2	i	nt	i	i
O=S(=O)(NCCc1ccc(F)cc1)c1ccc(F)cc1Br	nt	nt	i	nt	nt	nt
COc1cc(/C=C2/SC(=S)NC2=O)ccc1OS(=O)(=O)c1ccc(C)cc1	48*	-12	i	80*	i	i
COc1ccc2[nH]c3c(c2c1)CCN1C(=O)C(CC(=O)NCc2cccc(C(F)(F)F)c2)C[C@H](C(=O)N(C(C)C)C(C)C)[C@@]31C (some centres undefined)	nt	nt	i	nt	nt	nt
CCC(C(=O)NC(C)(C)C)N(C(=O)Cn1nnc(-c2cccs2)n1)c1cnc2ccccc2c1 (centres undefined)	i	-6	i	-0.39	i	i
CCCCN(CCCC)c1nc2ccccc2nc1C(C#N)C(=O)NCCCOC (centres undefined)	i	-19	i	i	i	15*
COc1cc(SC)ccc1C(=O)OCC(=O)N1CCCC1	i	-10	i	nt	i	i
CC(C)NC(=S)NC(=O)c1ccc(Cl)cc1Cl	i	-2	i	29*	i	i
Cc1cc(C(=O)OCC(=O)Nc2ccccc2C#N)c(C)o1	nt	nt	i	nt	nt	nt
CCSc1nsc(NC(=O)Nc2ccccc2F)n1	i	-7	i	nt	i	i
N#Cc1c[nH]n2c(=O)c3c(nc12)CCCC3	i	5.4*	nt	nt	i	i
Cc1cc(C)cc(C(=O)NC(=S)Nc2ccc3c(c2)OCCO3)c1	i	-7	i	1	i	i
CC(NC(=O)c1ccccc1)c1nnc(SCC(=O)Nc2nnc(C3CC3)s2)n1C (centres undefined)	i	-13	i	nt	i	i
O=C(NNC(=O)c1sccc1-n1cccc1)c1cccc(Cl)c1	i	-4	i	12*	i	i
SMILES	KCNQ1 act	hERG rescue	KCNK3 block	KCC2 mod	KCNK9 inh	KCNQ1 block
Cc1c(NC(=O)Nc2ccc(Cl)c(Cl)c2)sc(=S)n1C	i	-11	i	0.87	i	8*
C=CCC1(CC=C)CCCN1C(=O)c1cc(COc2ccc(C)nc2)on1	i	-27	i	nt	i	8*
CC(=O)Nc1ccccc1NC(=O)C(F)(F)F	i	-9	i	0.15	i	i
COc1ccc(CCN=C(NS(=O)(=O)c2ccccc2)c2ccccc2)cc1OC	i	12*	i	-0.27	i	i
CC(CCc1ccc(O)cc1)NC(c1ccccc1)c1ccc(Cl)cc1 (centres undefined)	i	-24	i	nt	i	12*
O=S(=O)(c1ccc2c(c1)OCCO2)N1CCN(c2ncnc3sccc23)CC1	i	-14	i	-0.13	i	6*
Cn1ccc(C(=O)N/N=C/c2ccncc2)n1	i	-3	i	nt	i	i
Fc1ccc(NC(=S)N/N=C/c2ccc(F)c(F)c2)c(F)c1	i	-5	i	20*	i	i
O=C1CCN(Cc2ccco2)C(=S)N1	nt	nt	i	nt	nt	nt
Cc1ccc(NS(=O)(=O)c2c(C(=O)N3CCCCCC3)c(C)n(C)c2C)c(Cl)c1	i	-7	i	nt	i	i
COc1ccc(NC2=NC(=S)N(c3ccccc3C)C23CCCCC3)cc1	i	-8	i	89*	i	i
COc1ccc(C(c2c(NC(=O)c3ccco3)sc(C)c2C)N2CCOCC2)cc1OC (centres undefined)	nt	nt	-9.7*	nt	nt	nt
CCCCOC(=O)c1ccc(NC(=S)NC(=O)c2ccco2)cc1	11*	0	i	nt	i	i
O=C(Cn1cnc2c(oc3ccccc32)c1=O)N1CCCc2ccccc21	i	-12	i	-0.26	i	i
COCCNC(=O)C(OC(=O)c1ccco1)c1ccc(OC)cc1 (centres undefined)	nt	nt	i	nt	nt	nt
Cc1c(NC(=O)C(C)OC(=O)c2cc(-c3cccc4ccccc34)nc3ccccc23)c(=O)n(-c2ccccc2)n1C (centres undefined)	i	-18	i	-1.6	i	6*
CCNC(=O)c1ccc(C2SCC(=O)N2CCc2ccccc2)cc1 (centres undefined)	i	-3	i	0.25	i	i
CCOc1ccc(N(CC)C(=O)CCS(=O)(=O)c2cccc3nonc23)cc1	i	-3	i	nt	i	i
Cc1cc(C(C#N)c2ccc(Cl)cc2)c(Cl)cc1NC(=O)c1cc(I)cc(I)c1O (centres undefined)	8*	-26	i	nt	i	i

Screens: PubChem BioAssay, several laboratories
